Activity calls are given as the source filed them.
How the values were obtained:
[1] = target: T1, Progesterone receptor (Homo sapiens) (UniProt P06401); assay: Induction of progesterone receptor B in human Ishikawa cells assessed as induction of PRE/Luc transcriptional activity at 10 uM measured after 24 hrs by luciferase reporter gene assay; assay type: cell-based
T1 sequence (whole entry): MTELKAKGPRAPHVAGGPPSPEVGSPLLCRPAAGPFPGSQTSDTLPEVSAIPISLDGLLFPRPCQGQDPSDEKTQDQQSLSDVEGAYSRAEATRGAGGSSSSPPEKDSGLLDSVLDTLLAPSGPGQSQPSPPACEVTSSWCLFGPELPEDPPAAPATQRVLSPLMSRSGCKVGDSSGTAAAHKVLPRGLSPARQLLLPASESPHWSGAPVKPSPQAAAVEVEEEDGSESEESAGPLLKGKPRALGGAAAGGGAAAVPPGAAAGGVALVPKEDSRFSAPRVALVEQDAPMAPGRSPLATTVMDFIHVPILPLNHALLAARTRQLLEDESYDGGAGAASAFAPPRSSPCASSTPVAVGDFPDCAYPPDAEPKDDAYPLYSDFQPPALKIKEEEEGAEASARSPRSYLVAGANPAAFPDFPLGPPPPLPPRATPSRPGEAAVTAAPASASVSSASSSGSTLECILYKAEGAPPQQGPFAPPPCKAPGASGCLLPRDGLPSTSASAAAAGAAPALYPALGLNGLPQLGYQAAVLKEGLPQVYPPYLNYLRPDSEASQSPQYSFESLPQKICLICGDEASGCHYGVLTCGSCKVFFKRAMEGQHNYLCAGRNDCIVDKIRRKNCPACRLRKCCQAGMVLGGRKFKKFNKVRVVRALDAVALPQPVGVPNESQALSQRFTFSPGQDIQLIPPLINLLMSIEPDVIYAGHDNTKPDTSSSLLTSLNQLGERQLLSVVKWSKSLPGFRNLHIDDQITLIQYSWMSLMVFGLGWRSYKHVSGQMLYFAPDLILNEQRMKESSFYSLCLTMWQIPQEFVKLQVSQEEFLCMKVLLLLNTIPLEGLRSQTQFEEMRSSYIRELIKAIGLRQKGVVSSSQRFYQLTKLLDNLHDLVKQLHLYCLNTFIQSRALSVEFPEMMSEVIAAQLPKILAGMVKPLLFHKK
Outline: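 Ishikawa cells stably expressing PR-B; test agent alone at 10 μM; PRE-driven luciferase reporter read-out; n≥3; mean ± SEM.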

[2] = target: T1, Progesterone receptor (Homo sapiens); assay: Potentiation of progesterone receptor B in progesterone-stimulated human Ishikawa cells assessed as induction of PRE/Luc transcriptional activity at 10 uM measured after 24 hrs by luciferase reporter gene assay relative to control
Outline: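 Ishikawa cells stably expressing PR-B co-treated with 1 nM progesterone plus test agent at 10 μM; PRE-luciferase reporter activity compared with 1 nM progesterone alone; n≥3; mean ± SEM, significance by p-value thresholds.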

Compound | Activity [1] | Activity [2] | Activity ([2]; filed as activator)
COC(=O)C1=CO[C@@H](O[C@@H]2O[C@H](CO)[C@@H](O)[C@H](O)[C@H]2O)[C@@H]2[C@H](C)O[C@@H](OC)C[C@H]12 | inactive | 18% | –
C=C[C@H]1[C@H](O[C@@H]2O[C@H](CO)[C@@H](O)[C@H](O)[C@H]2O)OC=C(C(=O)O)[C@H]1CCOC(=O)c1cc(O)c(O)c(O)c1 | inactive | – | 42%
C=C[C@H]1[C@H](O[C@@H]2O[C@H](CO)[C@@H](O)[C@H](O)[C@H]2O)OC=C2C(=O)OCC[C@H]21 | inactive | – | –
COC(=O)C1=CO[C@@H](O[C@@H]2O[C@H](CO)[C@@H](O)[C@H](O)[C@H]2O)[C@@H]2[C@H](C)O[C@H](OC)C[C@H]12 | inactive | 29% | –

Second part, the compound after the results:

Activity [1] | Activity [2] | Activity ([2]; filed as activator) | Compound
inactive | – | 43% | C=C[C@H]1[C@H](O[C@@H]2O[C@H](CO)[C@@H](O)[C@H](O)[C@H]2O)OC=C(C(=O)OC)[C@H]1CCOC(=O)c1cc(O)c(O)c(O)c1
inactive | – | – | C=C[C@H]1C(O[C@@H]2O[C@H](CO)[C@@H](O)[C@H](O)[C@H]2O)OC=C(C(=O)O)[C@H]1CC(=O)O (stereo partly specified)
inactive | – | – | C=C[C@H]1C(O[C@@H]2O[C@H](CO)[C@@H](O)[C@H](O)[C@H]2O)OC=C(C(=O)OC)[C@H]1CC(=O)O (stereo partly specified)
